A selection: hits, their analogues and other compounds. The true share with any hit is near 2%.
Rpn11 block: Rpn11 (PSMD14) deubiquitinase inhibitors, primary screen, biochemical, fluorescence polarization, uHTS | AID 588493, 2011 | human 26S proteasome, Ub4-pepOG fluorescence polarization; 20S core pre-blocked with epoxomicin | 360,000 tested, 0.59% active | inhibition, % at 20 µM | 26S proteasome non-ATPase regulatory subunit 14 (Homo sapiens), O00487;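 active = inhibition at 20 µM, scaled to each plate's controls, above about 33%, limit read from the data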
Target sequence (O00487 whole entry, looked up): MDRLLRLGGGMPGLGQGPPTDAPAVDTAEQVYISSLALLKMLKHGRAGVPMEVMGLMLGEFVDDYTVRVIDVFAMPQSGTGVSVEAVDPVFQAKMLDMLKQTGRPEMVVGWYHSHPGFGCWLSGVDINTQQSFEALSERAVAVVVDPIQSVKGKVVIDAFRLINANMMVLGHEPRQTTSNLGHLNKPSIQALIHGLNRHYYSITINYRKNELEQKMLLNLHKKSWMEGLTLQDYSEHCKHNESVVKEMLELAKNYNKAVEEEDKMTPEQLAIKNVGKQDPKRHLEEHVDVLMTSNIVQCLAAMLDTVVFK
DNMT1 inh: human DNMT1 methyltransferase inhibitors, primary screen, biochemical, molecular beacon, fluorescence, HinP1I cleavage, uHTS | inhibition (reported as % activation of signal), % at 10 µM | 360,000 tested, 0.83% active | AID 588458, 2011; in the data active = inhibition above about 50%
Scp-1 inhibitor: Scp-1 phosphatase inhibitors, primary screen, biochemical, colorimetric, uHTS; Carboxy-terminal domain RNA polymerase II polypeptide A small phosphatase 1 (Homo …; Recombinant Scp1, phosphopeptide, malachite green phosphate absorbance; inhibition, % at 20 µM; 340,000 tested, 0.88% active; AID 493091, 2011;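 active = inhibition above about 50% at 20 µM, limit read from the data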;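 also: plate controls were DMSO wells with enzyme for no effect and wells lacking enzyme for full effect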
Target sequence (Q9GZU7 76-261 limits assumed): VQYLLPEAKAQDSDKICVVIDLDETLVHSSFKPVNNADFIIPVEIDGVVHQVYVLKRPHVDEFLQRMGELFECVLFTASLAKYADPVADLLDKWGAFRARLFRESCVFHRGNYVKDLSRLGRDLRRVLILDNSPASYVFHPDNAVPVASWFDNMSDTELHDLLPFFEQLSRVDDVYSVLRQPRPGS
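Test system: SCP-1 catalytic domain; Buffer or medium: Acidic Tris acetate buffer with magnesium and detergent; Also added: Phosphorylated 17-residue peptide substrate; Compound: single 20 µM dose, 1% DMSO; Schedule: enzyme reaction 45 min at room temperature, colour 5 min, stabilisation 30 min; Signal: Phosphate-binding colour reagent, absorbance read at 630 nm.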
STEP block: STEP phosphatase inhibitors, primary screen, biochemical, fluorescence intensity, uHTS; Tyrosine-protein phosphatase non-receptor type 5 (Homo sapiens), P54829; recombinant STEP, OMFP fluorogenic substrate; inhibition, % at 20 µM; 360,000 tested, 0.25% active;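 active = inhibition at 20 µM, scaled per plate between control wells, above about 37%, limit read from the data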;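 also: 0% = DMSO with enzyme and substrate and 100% = substrate only without enzyme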
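Also added – OMFP at 25 µM · Test system – STEP tyrosine phosphatase · Technique – FITC-channel fluorescence of OMFP product · Schedule – 20 min at room temperature, dark · Evaluation – control-normalized % inhibition with plate pattern correction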
LMPTP block: LMPTP phosphatase inhibitors, primary screen, biochemical, fluorescence intensity, uHTS; Low molecular weight phosphotyrosine protein phosphatase (Homo sapiens), P24666; recombinant LMPTP-A, OMFP fluorogenic substrate; inhibition, % at 20 µM; 360,000 tested, 0.22% active;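 active = compounds that cut the enzyme signal by at least half of the control window in the single-dose screen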;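 also: plate controls were DMSO wells with enzyme plus substrate for no effect and substrate without enzyme for full effect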
Target sequence (P24666 whole entry, looked up): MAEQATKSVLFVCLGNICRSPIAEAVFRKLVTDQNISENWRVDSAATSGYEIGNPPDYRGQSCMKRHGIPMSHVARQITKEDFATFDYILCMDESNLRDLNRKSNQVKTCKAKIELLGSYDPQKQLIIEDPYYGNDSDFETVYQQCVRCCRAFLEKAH
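material = LMPTP-A | quantity = 0.625 nM enzyme | reagent = OMFP substrate, 400 µM final | buffer or medium = Bis-Tris pH 6.0, DTT, detergent | detection = endpoint fluorescence intensity from OMFP dephosphorylation | dosing = single 20 µM dose | read-out basis = % inhibition relative to no-enzyme and uninhibited control wells | control set = no-enzyme and uninhibited controls | timing = 50 min at room temperature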
DNMT1 interf DR: spectral interference with molecular beacon fluorescence, dose response, artefact control for DNMT1 inhibitor project, biochemical, fluorescent molecular beacon | AID 602382, 2012 | 200 tested, under 10 active | IC50, µM | shares compounds with DNMT1 inh | spectral interference counter-screen; call rule not given here
DNMT1 confirm: DNMT1 methyltransferase inhibitor retest, confirmation, biochemical, molecular beacon, fluorescence, single concentration | shares compounds with DNMT1 inh | DNMT1 molecular beacon HinP1I cleavage | inhibition, % at 10 µM | 2,300 tested, 8% active | AID 602385, 2012;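 active = average inhibition of at least 30% in the single-concentration confirmation test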
DNMT1 interf: shows spectral interference in the DNMT1 beacon assay; DNMT1 molecular beacon spectral interference counterscreen, fluorescence 485/520; 2,300 tested, 1% active; activation (fluorescence interference), % at 10 µM; AID 602387; shares compounds with DNMT1 inh;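 active = activation of at least 30% at 10 µM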;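 also: DNMT1 catalytic domain with a HinP1I cleavage step and a FAM/dabcyl DNA beacon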
An asterisk follows results filed as active; . = not tested or not shown.

SMILES | Rpn11 block | DNMT1 inh | Scp-1 inhibitor | STEP block | LMPTP block | DNMT1 confirm | DNMT1 interf | others
Clc1ccc(CNc2ccc3nnc(-c4ccccc4)n3n2)cc1 | 6 | 66* | 3 | 0 | 8 | 0 | -2
CC12CCC(C(=O)Nc3ccccc3)(C(Br)C1=O)C2(C)C (stereo unspecified) | -6 | -1 | -3 | -4 | 0 | . | .
Cc1ccc(S(=O)(=O)N(CC(=O)N/N=C/c2cccc(Cl)c2)c2cccc3cccnc23)cc1 | 4 | 53* | -3 | 8 | 2 | 2 | 6
CCCCCCCCc1nnc(NC(=O)c2ccco2)s1 | 30 | 113* | 22 | 3 | 4 | 59* | 4 | DNMT1 interf DR=>99
Cc1ccc(C(=O)Nc2nc3c(s2)CCCC3)o1 | 1 | 2 | -7 | 5 | -1 | . | .
CCN(CC)CCCNc1nc2cc(OC)c(OC)cc2c2nc(-c3ccccc3)nn12 | 2 | 64* | -1 | 0 | 5 | 26 | -1 | DNMT1 interf DR=>99
Cc1ccnc(NC(=O)CCC(=O)N(CC(=O)NCc2ccc(F)cc2)c2ccc(F)cc2)c1 | 5 | 73* | -3 | -3 | -1 | 6 | 7
CCn1c(SCC(=O)N(C)c2c(N)n(Cc3ccccc3)c(=O)[nH]c2=O)nnc1-c1cccs1 | 2 | 2 | . | 0 | -3 | . | .
CCCCn1c(N)c(N(CCOC)C(=O)C(C)N2C(=O)c3ccccc3C2=O)c(=O)[nH]c1=O (stereo unspecified) | -3 | -1 | -2 | -1 | 0 | . | .
O=C(/C=C/c1ccccc1Cl)c1ccccc(=O)c1O | 15 | 27 | -5 | 5 | 1 | . | .
Cc1ccc(-c2cc(C(F)F)nc3sc4c(=O)[nH]cnc4c23)cc1 | 15 | 61* | -6 | -2 | -1 | 3 | 4
CC(OC(=O)c1ccccn1)C(=O)Nc1ccc2c(c1)OCCO2 (stereo unspecified) | -5 | 2 | -1 | 1 | -1 | . | .
O=C(Cc1cccs1)Nc1ccc(S(=O)(=O)Nc2ncccn2)cc1 | 23 | 68* | 25 | -3 | 6 | 13 | 0
C=C(C)[C@@H]1CCC2(C(=O)O)CC[C@]3(C)[C@H](CC[C@@H]4[C@@]5(C)CCC(=O)C(C)(C)[C@@H]5CC[C@]43C)[C@@H]12 (stereo partly specified) | 1 | 55* | 4 | 1 | 2 | 1 | -8
CC(=O)NC12CC3CC(C1)CC(C(=O)OCC(=O)c1cc(C)n(C)c1C)(C3)C2 | -3 | 51* | -3 | 2 | -1 | 3 | 2
O=C(/C=C/c1ccc2c(c1)OCO2)NCCS(=O)(=O)N1CCN(c2ccc(F)cc2)CC1 | 1 | 3 | 1 | 0 | 1 | . | .
CC(C=NNC(=O)C(=O)NN=CC(C)=Cc1ccccc1)=Cc1ccccc1 | 5 | 63* | -10 | 0 | -1 | 2 | 4
Cc1cc2cc(CNC(=O)Cc3ccc([N+](=O)[O-])cc3)ccc2n1C | -2 | 56* | -6 | 1 | 17 | 1 | 8
S=c1[nH]nc(-c2cc(-c3ccccc3)n[nH]2)n1/N=C/C=C/c1ccco1 | 24 | 62* | -3 | 5 | 12 | 1 | 1
O=C(CSc1nnc(-c2ccc(OC(F)F)cc2)o1)NC(=O)NCc1ccco1 | -11 | 83* | 49 | 6 | 13 | 26 | 4
CCN(CC(=O)NC1CCS(=O)(=O)C1)S(=O)(=O)c1ccc(Br)cc1 (stereo unspecified) | 3 | 8 | 0 | -1 | -1 | . | .
COC(=O)\C(C(C)=O)=C(/C=C/C=C/C=C/N(C)C)N(C)C | -27 | 109* | 74* | 10 | 1 | 37* | 19 | DNMT1 interf DR=>99
CCCC(=O)Nc1ccc(-c2nc3cc(C)c(C)cc3o2)cc1 | 1 | 56* | -3 | -1 | -2 | -1 | -5
O=S(=O)(c1ccc(NC(=S)N2CCCCC2CO)cc1)N1CCOCC1 (stereo unspecified) | -1 | 60* | . | -1 | -1 | -1 | -4
O=[N+]([O-])c1ccc(N/N=C/c2cccnc2)cc1 | 12 | -6 | -6 | 1 | 0 | . | .
SMILES | Rpn11 block | DNMT1 inh | Scp-1 inhibitor | STEP block | LMPTP block | DNMT1 confirm | DNMT1 interf | others
CCCCc1ccc(S(=O)(=O)Nc2nnc(C)s2)cc1 | -2 | -2 | 5 | 3 | -1 | . | .
N#CCSc1nc2ccccc2c(=O)n1CCCC(=O)NCc1ccco1 | -4 | 7 | 0 | -4 | -1 | . | .
CN(CC(=O)Nc1ccc(Cl)c(Cl)c1)CC(=O)Nc1ccc2c(c1)OCO2 | -4 | -22 | -8 | 3 | 1 | . | .
CCCCCCn1cc(CN2CC(N(C)CCC)CS2(=O)=O)nn1 (stereo unspecified) | . | . | . | . | -1 | . | .
CC1CN(C(=O)COC(=O)c2cccc(S(=O)(=O)N3CCc4ccccc43)c2)CC(C)O1 (stereo unspecified) | -6 | -5 | 1 | -2 | 3 | . | .
COC(=O)C1CCN(C2CN(Cc3ccc(F)cc3)S(=O)(=O)C2)CC1 (stereo unspecified) | 2 | 3 | . | -1 | 0 | . | .
O=C(CSc1ncn(-c2ccccc2)n1)Nc1nc2ccccc2s1 | -2 | -4 | 3 | -4 | 0 | . | .
Nc1c(N(CCC2=CCCCC2)C(=O)COc2ccc([N+](=O)[O-])cc2)c(=O)[nH]c(=O)n1Cc1ccccc1 | 0 | 58* | -4 | 1 | -3 | 0 | 4
COc1ccccc1CCNC(=O)c1cc(-c2ccncc2)nc2ccc(Br)cc12 | 11 | 50* | 12 | 9 | 14 | 1 | -1
Cc1nc(N2CCC(C)CC2)c2c(C)c(C(=O)Nc3ccccc3C(F)(F)F)sc2n1 | -3 | -7 | 1 | 2 | 4 | . | .
COc1ccc(CN(C)C(=O)Cn2ccc(N)nc2=O)cc1OC | 0 | 89* | -4 | 1 | -1 | 1 | 3
CCCCn1c(N)c(N(CCOC)C(=O)c2cc(S(=O)(=O)N3CCOCC3)ccc2Cl)c(=O)[nH]c1=O | -2 | 3 | -10 | -3 | -1 | . | .
O=C(Nc1nnc(C2CCCCC2)s1)C1CC(=O)N(c2ccccc2)C1 (stereo unspecified) | 8 | 0 | -2 | 2 | 0 | . | .
NS(=O)(=O)c1ccc(N=Nc2ccc(=O)[nH]c2O)cc1 | -1 | 100* | 86* | 85* | 16 | 30 | -1 | DNMT1 interf DR=>99
COc1ccccc1C(=O)Nc1sc2c(c1C(=O)NCc1ccco1)CCCC2 | -7 | 51* | -10 | -2 | 0 | -1 | -4
